The values that follow come from ChEMBL document CHEMBL1153370, “New pyridazine derivatives: synthesis, chemistry and biological activity” (2009).

For the first assay, the system named is Candida albicans. The experiment in a line: Antifungal activity Candida albicans ATCC 10231 after 48 hrs at 28 degC by agar diffusion technique. The assay is classed as functional. Put shortly: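 Fungi were maintained on Mueller Hinton agar and tested by diffusion on agar seeded with the organism. After 48 h incubation at 28 °C, the inhibition zone diameter (mm, mean) was measured.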
Turning to `COC(=O)c1c(C(=O)OC)c2cccnn2c1C(=O)c1ccc(Cl)cc1`, the “Diameter of inhibition zone” value worked out at 24 mm.
In the case of `N#C[C@H]1C[C@@H](C(=O)c2ccc(Cl)cc2)N2N=CC=C[C@@H]12`, the “Diameter of inhibition zone” value is 35 mm.
`COC(=O)[C@H]1[C@H](C(=O)OC)[C@H](C(=O)c2ccc(Cl)cc2)N2N=CC=C[C@@H]12`: the “Diameter of inhibition zone” value is given as 27 mm.
`Cc1ccc(C(=O)[C@H]2[C@@H]3C(=O)N(c4ccccc4)C(=O)[C@@H]3[C@@H]3C=CC=NN32)cc1`: the “Diameter of inhibition zone” value is given as 29 mm.
For `N#C[C@H]1C[C@@H](C(=O)c2ccc(F)cc2)N2N=CC=C[C@@H]12`, the “Diameter of inhibition zone” value came to 23 mm.
As for `COC(=O)[C@@H]1[C@H](C(=O)OC)[C@H](C(=O)c2ccc(C)cc2)N2N=CC=C[C@@H]12`, the “Diameter of inhibition zone” value is 30 mm.
`O=C(C[n+]1ccccn1)c1ccc(F)cc1.[Br-]`: the “Diameter of inhibition zone” value was found to be 19 mm.
On the same count and under the same terms, the same measure for `COC(=O)[C@@H]1[C@H](C(=O)OC)[C@H](C(=O)c2ccc(Cl)cc2)N2N=CC=C[C@@H]12`: 25 mm; for `CCOC(=O)c1cc(C(=O)c2ccc(Cl)cc2)n2ncccc12`: 30 mm; for `CCOC(=O)c1cc(C(=O)c2ccc(F)cc2)n2ncccc12`: 22 mm.
As for `COC(=O)c1c(C(=O)OC)c2cccnn2c1C(=O)c1ccc(C)cc1`, the “Diameter of inhibition zone” value worked out at 29 mm.

The test system of a further assay is Bacillus subtilis. The experiment in a line: Antibacterial activity Bacillus subtilis after 24 hrs at 30 degC by agar diffusion technique. The class given is functional. Put shortly: (§1)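 Agar diffusion method. Bacteria were maintained on Mueller Hinton agar, and the agar medium was inoculated with each test organism. Plates were incubated 24 h at 30 °C, then the diameter of the inhibition zone was measured in mm and reported as the mean diameter.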
Background: In agar diffusion tests the substance spreads into inoculated agar from a disc or well.
On to `COC(=O)c1c(C(=O)OC)c2cccnn2c1C(=O)c1ccc(Cl)cc1`, for which the “Diameter of inhibition zone” value stood at 26 mm.
`N#C[C@H]1C[C@@H](C(=O)c2ccc(Cl)cc2)N2N=CC=C[C@@H]12`: the “Diameter of inhibition zone” value is given as 29 mm.
On the same count and under the same terms, in the case of `COC(=O)[C@H]1[C@H](C(=O)OC)[C@H](C(=O)c2ccc(Cl)cc2)N2N=CC=C[C@@H]12` it was 36 mm; in that of `Cc1ccc(C(=O)[C@H]2[C@@H]3C(=O)N(c4ccccc4)C(=O)[C@@H]3[C@@H]3C=CC=NN32)cc1`, 37 mm; in that of `N#C[C@H]1C[C@@H](C(=O)c2ccc(F)cc2)N2N=CC=C[C@@H]12`, 27 mm.
`COC(=O)[C@@H]1[C@H](C(=O)OC)[C@H](C(=O)c2ccc(C)cc2)N2N=CC=C[C@@H]12`: the “Diameter of inhibition zone” value is listed as 39 mm.
On the same count and under the same terms, in the case of `O=C(C[n+]1ccccn1)c1ccc(F)cc1.[Br-]` it was 31 mm; in that of `COC(=O)[C@@H]1[C@H](C(=O)OC)[C@H](C(=O)c2ccc(Cl)cc2)N2N=CC=C[C@@H]12`, 39 mm.
On to `CCOC(=O)c1cc(C(=O)c2ccc(Cl)cc2)n2ncccc12`, for which the “Diameter of inhibition zone” value stood at 25 mm.
For the compound `CCOC(=O)c1cc(C(=O)c2ccc(F)cc2)n2ncccc12`, the “Diameter of inhibition zone” value came to 22 mm.
Take `COC(=O)c1c(C(=O)OC)c2cccnn2c1C(=O)c1ccc(C)cc1`: the “Diameter of inhibition zone” value is 26 mm.

The next assay relates to Escherichia coli. Briefly: Antibacterial activity Escherichia coli ATCC 25922 after 24 hrs at 30 degC by agar diffusion technique. The class given is functional. Put shortly: as §1
Consider `COC(=O)c1c(C(=O)OC)c2cccnn2c1C(=O)c1ccc(Cl)cc1`, for which the “Diameter of inhibition zone” value came to 31 mm.
On to `N#C[C@H]1C[C@@H](C(=O)c2ccc(Cl)cc2)N2N=CC=C[C@@H]12`, for which the “Diameter of inhibition zone” value was 28 mm.
Still for that read-out and setting: in the case of `COC(=O)[C@H]1[C@H](C(=O)OC)[C@H](C(=O)c2ccc(Cl)cc2)N2N=CC=C[C@@H]12` it was 31 mm; in that of `Cc1ccc(C(=O)[C@H]2[C@@H]3C(=O)N(c4ccccc4)C(=O)[C@@H]3[C@@H]3C=CC=NN32)cc1`, 24 mm; in that of `N#C[C@H]1C[C@@H](C(=O)c2ccc(F)cc2)N2N=CC=C[C@@H]12`, 20 mm.
Same read-out and setting: the same measure for `COC(=O)[C@@H]1[C@H](C(=O)OC)[C@H](C(=O)c2ccc(C)cc2)N2N=CC=C[C@@H]12`: 37 mm.
On the same count and under the same terms, the same measure for `O=C(C[n+]1ccccn1)c1ccc(F)cc1.[Br-]`: 31 mm.
`COC(=O)[C@@H]1[C@H](C(=O)OC)[C@H](C(=O)c2ccc(Cl)cc2)N2N=CC=C[C@@H]12`: the “Diameter of inhibition zone” value is recorded as 32 mm.
With `CCOC(=O)c1cc(C(=O)c2ccc(Cl)cc2)n2ncccc12`, the “Diameter of inhibition zone” value was determined as 33 mm.
On to `CCOC(=O)c1cc(C(=O)c2ccc(F)cc2)n2ncccc12`, for which the “Diameter of inhibition zone” value was 23 mm.
On to `COC(=O)c1c(C(=O)OC)c2cccnn2c1C(=O)c1ccc(C)cc1`, for which the “Diameter of inhibition zone” value was 25 mm.

In another assay the test system is Staphylococcus aureus. The experiment in a line: Antibacterial activity Staphylococcus aureus ATCC 25923 after 24 hrs at 30 degC by agar diffusion technique. The assay is classed as functional. Put shortly:
as §1
With `COC(=O)c1c(C(=O)OC)c2cccnn2c1C(=O)c1ccc(Cl)cc1`, the “Diameter of inhibition zone” value is recorded as 30 mm.
Regarding `N#C[C@H]1C[C@@H](C(=O)c2ccc(Cl)cc2)N2N=CC=C[C@@H]12`, the “Diameter of inhibition zone” value is reported as 30 mm.
Regarding `COC(=O)[C@H]1[C@H](C(=O)OC)[C@H](C(=O)c2ccc(Cl)cc2)N2N=CC=C[C@@H]12`, the “Diameter of inhibition zone” value was 23 mm.
Same read-out and setting: the same measure for `Cc1ccc(C(=O)[C@H]2[C@@H]3C(=O)N(c4ccccc4)C(=O)[C@@H]3[C@@H]3C=CC=NN32)cc1`: 31 mm; for `N#C[C@H]1C[C@@H](C(=O)c2ccc(F)cc2)N2N=CC=C[C@@H]12`: 26 mm; for `COC(=O)[C@@H]1[C@H](C(=O)OC)[C@H](C(=O)c2ccc(C)cc2)N2N=CC=C[C@@H]12`: 41 mm.
As to `O=C(C[n+]1ccccn1)c1ccc(F)cc1.[Br-]`, the “Diameter of inhibition zone” value is reported as 38 mm.
Still for that read-out and setting: the same measure for `COC(=O)[C@@H]1[C@H](C(=O)OC)[C@H](C(=O)c2ccc(Cl)cc2)N2N=CC=C[C@@H]12`: 33 mm; for `CCOC(=O)c1cc(C(=O)c2ccc(Cl)cc2)n2ncccc12`: 25 mm; for `CCOC(=O)c1cc(C(=O)c2ccc(F)cc2)n2ncccc12`: 27 mm.
The same measure, in the same setting: the same measure for `COC(=O)c1c(C(=O)OC)c2cccnn2c1C(=O)c1ccc(C)cc1`: 46 mm.

In the next assay the test system is Pseudomonas aeruginosa. Briefly: Antibacterial activity Pseudomonas aeruginosa after 24 hrs at 30 degC by agar diffusion technique. The assay is classed as functional. Put shortly: as §1
As to `COC(=O)c1c(C(=O)OC)c2cccnn2c1C(=O)c1ccc(Cl)cc1`, the “Diameter of inhibition zone” value amounted to 18 mm.
The same measure, in the same setting: the same measure for `N#C[C@H]1C[C@@H](C(=O)c2ccc(Cl)cc2)N2N=CC=C[C@@H]12`: 14 mm; for `COC(=O)[C@H]1[C@H](C(=O)OC)[C@H](C(=O)c2ccc(Cl)cc2)N2N=CC=C[C@@H]12`: 15 mm; for `Cc1ccc(C(=O)[C@H]2[C@@H]3C(=O)N(c4ccccc4)C(=O)[C@@H]3[C@@H]3C=CC=NN32)cc1`: 18 mm.
Take `N#C[C@H]1C[C@@H](C(=O)c2ccc(F)cc2)N2N=CC=C[C@@H]12`: the “Diameter of inhibition zone” value was 14 mm.
With `COC(=O)[C@@H]1[C@H](C(=O)OC)[C@H](C(=O)c2ccc(C)cc2)N2N=CC=C[C@@H]12`, the “Diameter of inhibition zone” value is listed as 19 mm.
For `O=C(C[n+]1ccccn1)c1ccc(F)cc1.[Br-]`, the “Diameter of inhibition zone” value was 20 mm.
For the compound `COC(=O)[C@@H]1[C@H](C(=O)OC)[C@H](C(=O)c2ccc(Cl)cc2)N2N=CC=C[C@@H]12`, the “Diameter of inhibition zone” value is listed as 18 mm.
As for `CCOC(=O)c1cc(C(=O)c2ccc(Cl)cc2)n2ncccc12`, the “Diameter of inhibition zone” value was 20 mm.
The same measure, in the same setting: in the case of `CCOC(=O)c1cc(C(=O)c2ccc(F)cc2)n2ncccc12` it was 20 mm; in that of `COC(=O)c1c(C(=O)OC)c2cccnn2c1C(=O)c1ccc(C)cc1`, 19 mm.

The test system of the next assay is Micrococcus luteus. Briefly: Antibacterial activity Sarcina lutea ATCC 9341 after 24 hrs at 30 degC by agar diffusion technique. The assay is classed as functional. Put shortly:
as §1
As to `COC(=O)c1c(C(=O)OC)c2cccnn2c1C(=O)c1ccc(Cl)cc1`, the “Diameter of inhibition zone” value is given as 57 mm.
Turning to `N#C[C@H]1C[C@@H](C(=O)c2ccc(Cl)cc2)N2N=CC=C[C@@H]12`, the “Diameter of inhibition zone” value was 57 mm.
With `COC(=O)[C@H]1[C@H](C(=O)OC)[C@H](C(=O)c2ccc(Cl)cc2)N2N=CC=C[C@@H]12`, the “Diameter of inhibition zone” value is given as 54 mm.
In the case of `Cc1ccc(C(=O)[C@H]2[C@@H]3C(=O)N(c4ccccc4)C(=O)[C@@H]3[C@@H]3C=CC=NN32)cc1`, the “Diameter of inhibition zone” value was determined as 73 mm.
For `N#C[C@H]1C[C@@H](C(=O)c2ccc(F)cc2)N2N=CC=C[C@@H]12`, the “Diameter of inhibition zone” value amounted to 50 mm.
On to `COC(=O)[C@@H]1[C@H](C(=O)OC)[C@H](C(=O)c2ccc(C)cc2)N2N=CC=C[C@@H]12`, for which the “Diameter of inhibition zone” value is given as 62 mm.
Same read-out and setting: in the case of `O=C(C[n+]1ccccn1)c1ccc(F)cc1.[Br-]` it was 61 mm.
On to `COC(=O)[C@@H]1[C@H](C(=O)OC)[C@H](C(=O)c2ccc(Cl)cc2)N2N=CC=C[C@@H]12`, for which the “Diameter of inhibition zone” value amounted to 56 mm.
On the same count and under the same terms, the same measure for `CCOC(=O)c1cc(C(=O)c2ccc(Cl)cc2)n2ncccc12`: 48 mm; for `CCOC(=O)c1cc(C(=O)c2ccc(F)cc2)n2ncccc12`: 48 mm; for `COC(=O)c1c(C(=O)OC)c2cccnn2c1C(=O)c1ccc(C)cc1`: 65 mm.
